# Measurements gathered from unrelated publications.
# Target: cAMP-dependent protein kinase catalytic subunit alpha (PRKACA, Homo sapiens, UniProt P17612)
assay,setting,quantity,result,Compound
"cell-free assay, competition with immobilised ligand",25 µM,remaining binding,85%,N#Cc1ccc(NC(=O)Nc2ccccc2)cc1
binding,1 µM,remaining binding,111%,COc1ccc2oc(-c3ccc4nc(N)oc4c3)c/c(=N\c3ccccc3NC(=O)CCN)c2c1
"enzyme activity, inhibitor",1 µM,inhibition,59%,CO[C@@H]1[C@H](N(C)C(=O)c2ccccc2)C[C@H]2O[C@]1(C)n1c3ccccc3c3c4c(c5c6ccccc6n2c5c31)C(=O)NC4
cell-free assay,1 µM,remaining signal,100%,C#Cc1cnc(Nc2ccnc(CO)c2)nc1Nc1ccccc1S(C)(=O)=NC#N (centres unmarked)
cell-free assay,1 µM,remaining signal,100%,CN1CCN(C(=O)c2ccc(NC(=O)Nc3ccc(N(C)c4ccnc(Nc5ccc(CS(C)(=O)=O)cc5)n4)cc3)cc2)CC1
"enzyme activity, inhibitor",1 µM,inhibition,9%,C=CC(=O)N1CCC([C@@H]2CCNc3c(C(N)=O)c(-c4ccc(Oc5ccccc5)cc4)nn32)CC1
cell-free assay,1 µM,remaining signal,87%,COc1ccc2[nH]c3c4[nH]c5ccc(OC)cc5c4c4c(c3c2c1)C(=O)NC4=O
"binding, competition with immobilised ligand",0.5 µM,remaining binding,97%,CCCCC(=O)Nc1ccc(-c2ccc3ncn(CCC)c(=O)c3c2)cn1
